Reference: ChEMBL document CHEMBL3124843, “Synthesis, cytostatic, antimicrobial, and anti-HCV activity of 6-substituted 7-(het)aryl-7-deazapurine ribonucleosides” (J Med Chem, 2014)
Active and inactive are the calls of the source. No rule for the calls is given here.

Key:
Candida tropicalis = test: Antifungal activity against Candida tropicalis after 48 hrs; format: functional, organism-based
Enterococcus faecalis = test: Antibacterial activity against Enterococcus faecalis CCM 4224 after 24 hrs; format: functional, organism-based
[1] = Cytostatic activity against human CEM-DNR-bulk cells after 72 hrs by MTT assay; format: functional, cell-based
In short: (§1)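 IC50 is the concentration that cuts cell growth by 50%, read by quantitative metabolic MTT staining after a 3-day treatment. The resistant sublines were made by raising the concentration of the cytotoxic drug step by step. CEM-DNR-bulk (daunorubicin-selected) stably overexpresses mrp-1. K562-TAX (paclitaxel-selected) expresses only mdr-1. HCT116p53−/− carries null p53 alleles. BJ and MRC-5 are nonmalignant fibroblasts.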

HCT-116 [2] = test: Cytostatic activity against human HCT116 cells after 72 hrs by MTT assay; format: functional, cell-based; details: HCT-116, 72 h; in short: as §1
[3] = Antiproliferative activity against human HeLaS3 cells after 72 hrs by XTT assay; format: functional, cell-based; details: HeLa S3, 72 h
In short: (§2)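 Antiproliferative test on HL-60 promyelocytic leukemia and HeLa S3 cervical carcinoma cells growing in liquid suspension.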

HepG2 = test: Antiproliferative activity against human HepG2 cells after 72 hrs by XTT assay; format: functional, cell-based; details: HepG2, 72 h
Pseudomonas aeruginosa [4] = test: Antibacterial activity against multi-resistant Pseudomonas aeruginosa A/16575 after 24 hrs; format: functional, organism-based
A549 = test: Cytostatic activity against human A549 cells after 72 hrs by MTT assay; format: functional, cell-based; details: A549, 72 h; in short: as §1
Escherichia coli [5] = test: Antibacterial activity against multi-resistant Escherichia coli C/16702 after 24 hrs; format: functional, organism-based
K562 [6] = test: Cytostatic activity against paclitaxel-resistant human K562 cells after 72 hrs by MTT assay; format: functional, cell-based; details: K562, 72 h; in short: as §1
BJ = test: Cytostatic activity against human BJ cells after 72 hrs by MTT assay; format: ADME, cell-based; in short: as §1
Staphylococcus aureus [7] = test: Antibacterial activity against methicillin-resistant Staphylococcus aureus MRSA 4591 after 24 hrs; format: functional, organism-based
Candida parapsilosis = test: Antifungal activity against Candida parapsilosis after 48 hrs; format: functional, organism-based
CCRF-CEM [8] = test: Cell cycle arrest in human CCRF-CEM cells assessed as accumulation at sub-G1 phase at IC50 after 24 hrs by propidium iodide staining-based flow cytometric analysis (reference value: 9.6%); format: functional
Escherichia coli [9] = test: Antibacterial activity against Escherichia coli CCM 3954 after 24 hrs; format: functional, organism-based
Candida albicans = test: Antifungal activity against Candida albicans after 48 hrs; format: functional, organism-based
[10] = Cytotoxicity against human HuH7 cells infected with Hepatitis C virus subtype 1b; format: cell-based, Huh-7
Hepatitis C virus [11] = test: Antiviral activity against Hepatitis C virus subtype 2a infected in human HuH7 cells; format: functional, organism-based, Hepacivirus hominis; details: genotype 2a, Huh-7
MRC5 = test: Cytostatic activity against human MRC5 cells after 72 hrs by MTT assay; format: ADME, cell-based; details: MRC5, 72 h; in short: as §1
Hepatitis C virus [12] = test: Antiviral activity against Hepatitis C virus subtype 1b infected in human HuH7 cells; format: functional, organism-based, Hepacivirus hominis; details: genotype 1b, Huh-7
Staphylococcus aureus [13] = test: Antibacterial activity against Staphylococcus aureus CCM 3953 after 24 hrs; format: functional, organism-based
[14] = Cytotoxicity against human HuH7 cells infected with Hepatitis C virus subtype 2a; format: cell-based, Huh-7
Pichia kudriavzevii = test: Antifungal activity against Candida crusei after 48 hrs; format: functional, organism-based
[15] = tested on: Staphylococcus haemolyticus; test: Antibacterial activity against methicillin-resistant Staphylococcus haemolyticus A/16568 after 24 hrs; format: functional, organism-based
Pseudomonas aeruginosa [16] = test: Antibacterial activity against Pseudomonas aeruginosa CCM 3955 after 24 hrs; format: functional, organism-based
CCRF-CEM [17] = test: Cytostatic activity against human CCRF-CEM cells after 72 hrs by MTT assay; format: functional, cell-based; in short: as §1
HCT-116 [18] = test: Cytostatic activity against p53-deficient human HCT116 cells after 72 hrs by MTT assay; format: functional, cell-based; details: HCT-116, 72 h; in short: as §1
CCRF-CEM [19] = test: Mitotic arrest in human CCRF-CEM cells assessed as pH3Ser10-positive cells at IC50 after 24 hrs by propidium iodide staining-based flow cytometric analysis (reference value: 1.4%); format: functional
HL-60 = test: Antiproliferative activity against human HL60 cells after 72 hrs by XTT assay; format: functional, cell-based; details: HL-60, 72 h; in short: as §2
K562 [20] = test: Cytostatic activity against human K562 cells after 72 hrs by MTT assay; format: functional, cell-based; details: K562, 72 h; in short: as §1
CCRF-CEM [21] = test: Inhibition of RNA synthesis in human CCRF-CEM cells assessed as BrU-positive cells at IC50 after 24 hrs by propidium iodide staining-based flow cytometric analysis (reference value: 43.3%); format: functional; parameters: scale not given: the % may be the effect or the level left

| Structure (SMILES) | Activity (Candida tropicalis) | Activity (Enterococcus faecalis) | IC50 [1] [nM] | IC50 (HCT-116 [2]) [nM] | IC50 [3] [nM] | IC50 (HepG2) [nM] | Activity (Pseudomonas aeruginosa [4]) | IC50 (A549) [nM] | Activity (Escherichia coli [5]) | IC50 (K562 [6]) [nM] | IC50 (BJ) [nM] | Activity (Staphylococcus aureus [7]) | Activity (Candida parapsilosis) | Activity (Escherichia coli [9]) | Activity (Candida albicans) | CC50 [10] [nM] | EC50 (Hepatitis C virus [11]) [nM] | IC50 (MRC5) [nM] | EC50 (Hepatitis C virus [12]) [nM] | Activity (Staphylococcus aureus [13]) | further results |
| --- | --- | --- | --- | --- | --- | --- | --- | --- | --- | --- | --- | --- | --- | --- | --- | --- | --- | --- | --- | --- | --- |
| C#Cc1cn([C@@H]2O[C@H](CO)[C@@H](O)[C@H]2O)c2ncnc(N(C)C)c12 | inactive | inactive | 240 | 180 | 810 | 1320 | inactive | 390 | inactive | 260 | 410 | inactive | inactive | inactive | inactive | > 44000 | 100 | 36100 | 70 | inactive | Activity (CCRF-CEM [8]): 8.9%; CC50 [14]: > 44000 nM; Activity (Pichia kudriavzevii): inactive; Activity [15]: inactive; Activity (Pseudomonas aeruginosa [16]): inactive; IC50 (CCRF-CEM [17]): 90 nM; IC50 (HCT-116 [18]): 290 nM; Activity (CCRF-CEM [19]): 1.3%; IC50 (HL-60): 290 nM; IC50 (K562 [20]): 110 nM; Activity (CCRF-CEM [21]): 8.6% |
| COc1ncnc2c1c(-c1ccsc1)cn2[C@@H]1O[C@H](CO)[C@@H](O)[C@H]1O | inactive | inactive | 7640 | 120 | 3350 | 430 | inactive | 5170 | inactive | 3450 | 64300 | inactive | inactive | inactive | inactive | > 44000 | > 44000 | 75300 | 550 | inactive | Activity (CCRF-CEM [8]): 75%; CC50 [14]: > 44000 nM; Activity (Pichia kudriavzevii): inactive; Activity [15]: inactive; Activity (Pseudomonas aeruginosa [16]): inactive; IC50 (CCRF-CEM [17]): 2570 nM; IC50 (HCT-116 [18]): 140 nM; Activity (CCRF-CEM [19]): 2.9%; IC50 (HL-60): 130 nM; IC50 (K562 [20]): 90 nM; Activity (CCRF-CEM [21]): 0.5% |
| CNc1ncnc2c1c(-c1ccco1)cn2[C@@H]1O[C@H](CO)[C@@H](O)[C@H]1O | inactive | inactive | > 20000 | 230 | 5000 | 850 | inactive | 2570 | inactive | 15100 | 5040 | inactive | inactive | inactive | inactive | > 44000 | 140 | 90800 | 60 | inactive | CC50 [14]: > 44000 nM; Activity (Pichia kudriavzevii): inactive; Activity [15]: inactive; Activity (Pseudomonas aeruginosa [16]): inactive; IC50 (CCRF-CEM [17]): 180 nM; IC50 (HCT-116 [18]): 440 nM; Activity (CCRF-CEM [19]): 1.4%; IC50 (HL-60): 620 nM; IC50 (K562 [20]): 220 nM; Activity (CCRF-CEM [21]): 1% |
| CSc1ncnc2c1c(-c1ccco1)cn2[C@@H]1O[C@H](CO)[C@@H](O)[C@H]1O | inactive | inactive | 230 | 20 | 540 | 220 | inactive | 50 | inactive | 210 | 260 | inactive | inactive | inactive | inactive | 38600 | 50 | 73900 | 70 | inactive | Activity (CCRF-CEM [8]): 7.9%; CC50 [14]: > 44000 nM; Activity (Pichia kudriavzevii): inactive; Activity [15]: inactive; Activity (Pseudomonas aeruginosa [16]): inactive; IC50 (CCRF-CEM [17]): 50 nM; IC50 (HCT-116 [18]): 10 nM; Activity (CCRF-CEM [19]): 0.7%; IC50 (HL-60): 120 nM; IC50 (K562 [20]): 40 nM; Activity (CCRF-CEM [21]): 5% |
| COc1ncnc2c1c(-c1ccco1)cn2[C@@H]1O[C@H](CO)[C@@H](O)[C@H]1O | inactive | inactive | 160 | 40 | 1020 | 300 | inactive | 30 | inactive | 380 | 430 | inactive | inactive | inactive | inactive | > 44000 | 30 | 1700 | 20 | inactive | Activity (CCRF-CEM [8]): 6.8%; CC50 [14]: > 44000 nM; Activity (Pichia kudriavzevii): inactive; Activity [15]: inactive; Activity (Pseudomonas aeruginosa [16]): inactive; IC50 (CCRF-CEM [17]): 20 nM; IC50 (HCT-116 [18]): 40 nM; Activity (CCRF-CEM [19]): 1.4%; IC50 (HL-60): 100 nM; IC50 (K562 [20]): 60 nM |
